Compound activity from PubChem.
HIV Env fusion – inhibitors of HIV-1 Env-driven cell-cell fusion, primary screen, HeLa-JRFL effector, CEM21 target cells, luciferase; 360,000 tested, 1.1% active; AID 651610, 2012; inhibition, % at 12.3 µM;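 active means mean replicate inhibition score of at least 50 and every replicate individually at or above 50; inconclusive means only one of the two criteria met; inactive means mean below 50 and not all replicates reaching 50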;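 further: 0% = plate neutral controls and 100% = maraviroc near 300 nM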
FN deposit inh – inhibitors of fibronectin matrix deposition, primary screen, AH1F cells, Alexa488-fibronectin fluorescence, plate reader | inhibition, % at 12.6 µM | AH1F fibroblasts, overnight | AID 743247, 2014 | 350,000 tested, 0.086% active;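 active means mean inhibition across replicates of 30% or more, regardless of how many single replicates reach that level; inconclusive means mean under 30% yet at least half of replicates reach 30%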;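 further: positive control wells lacked labelled fibronectin entirely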
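test system = AH1F fibroblasts assembling fluorescent fibronectin matrix | quantity = 10000 AH1F cells per well | buffer or medium = DMEM plus 2% serum, read in PBS | doses = single dose, pinned | incubation = 1 h cell attachment, overnight exposure to compound and label | detection = fluorescence at 485 nm excitation, 525 nm emission | read-out basis = inhibition from reduced deposited-fibronectin fluorescence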
AF4-AF9 inh – inhibitors of AF4 peptide binding to AF9, primary screen, biochemical, AlphaScreen, biotin-AF4 peptide, FLAG-AF9, single point; inhibition, % at 10 µM; 350,000 tested, 0.47% active; AID 651704, 2012;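 active means every replicate reaching a set inhibition limit, whatever the replicate mean, cut at about 25% in these data; inconclusive means mean inhibition reaches that limit but some replicates miss it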;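 further: 0% = plate neutral control median and 100% = total signal loss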
Target sequence (P42568 whole entry, looked up): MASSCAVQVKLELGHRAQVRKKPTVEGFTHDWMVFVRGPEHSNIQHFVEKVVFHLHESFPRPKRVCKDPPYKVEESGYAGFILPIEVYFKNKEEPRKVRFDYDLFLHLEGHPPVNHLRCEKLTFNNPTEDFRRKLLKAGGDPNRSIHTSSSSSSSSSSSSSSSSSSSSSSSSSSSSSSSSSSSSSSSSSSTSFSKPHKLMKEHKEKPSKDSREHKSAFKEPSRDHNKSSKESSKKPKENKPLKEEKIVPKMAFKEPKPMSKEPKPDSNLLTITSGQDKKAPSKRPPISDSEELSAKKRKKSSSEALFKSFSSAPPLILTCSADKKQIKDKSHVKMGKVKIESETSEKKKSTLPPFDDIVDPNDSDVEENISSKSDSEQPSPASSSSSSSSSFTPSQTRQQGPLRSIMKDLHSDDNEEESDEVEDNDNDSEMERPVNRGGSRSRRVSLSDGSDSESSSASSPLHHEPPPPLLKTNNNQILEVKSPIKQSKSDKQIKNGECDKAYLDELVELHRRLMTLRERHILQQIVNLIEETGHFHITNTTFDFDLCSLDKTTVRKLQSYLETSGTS
EWS-Fli inh – EWS/Fli-driven NR0B1 reporter inhibitors, primary screen, A673 cells, NR0B1 luciferase, luminescence, MLPCN library | viability-normalised | inhibition, % at 12.6 µM | 350,000 tested, 0.67% active | AID 651661, 2012;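 active means mean inhibition of at least 50% after viability correction, with every replicate also passing that limit; inconclusive means mean reaches 50% but only one of two replicates passes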;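 further: firefly luciferase signal divided by Alamar Blue viability fluorescence both relative to DMSO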
PAX8 inh HTS – inhibitors of PAX8-driven TPO luciferase reporter, primary screen, RMG-I cells, single concentration; 360,000 tested, 1.2% active; AID 652154, 2013; inhibition, % at 12.6 µM; SteadyGlo, 24 h;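 active means mean replicate inhibition at least 60% with every replicate also reaching 60%; inconclusive means only one of the two criteria is met; inactive means mean below 60% and not all replicates reaching 60%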;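 further: luciferase light reporting Pax8 driven TPO promoter activity; plate controls were median of neutral control wells for no effect and mitoxantrone controls for full effect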
N-glyco inh – increase of ERlucT glycosylation luciferase signal, primary screen, N-linked glycosylation inhibitor project, D54 ERlucT cells, luminescence, set 2. D54 ERlucT glycosylation luciferase reporter, 24 h; percent of 100 nM tunicamycin response. reporter increase, % at 12.5 µM. 360,000 tested, 0.23% active;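 active means mean luciferase reporter signal, scaled so untreated is 0 and the glycosylation-blocking control 100, at or above a set limit in every replicate; inconclusive means mean reaches the limit but not every replicate does; inactive means mean below the limit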;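 further: luciferase carries N-glycosylation sites so blocking glycosylation raises the light; 0% = median of neutral control wells and 100% = median of 100 nM tunicamycin wells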
An asterisk follows results filed as active; ! = a repeat was not active; [ ] = remark or other dose. The list is not random: actives were taken first. Their share in the collection is about 2.5%.

Results for C[C@@H]1CN([C@@H](C)CO)C(=O)Cc2cc(NC(=O)Cn3cnnn3)ccc2O[C@H]1CN(C)Cc1ccc(Oc2ccccc2)cc1 ?
HIV Env fusion: 19[16.7 µM]; FN deposit inh: 2; AF4-AF9 inh: 20; EWS-Fli inh: 3; PAX8 inh HTS: 14

What do the screens show for `CSc1nc2nccc(/C=C\c3ccccc3)n2n1`?
HIV Env fusion: 4; FN deposit inh: 0; PAX8 inh HTS: 63*; N-glyco inh: 8

How did COc1ccc(-c2cc(C(F)(F)F)nc(SCC(=O)NCc3cccs3)n2)cc1 do in these assays?
HIV Env fusion: 56*; FN deposit inh: -4; N-glyco inh: -5

What do the screens show for `c1csc(-c2csc3ncnc(NCCCN4CCOCC4)c23)c1`?
HIV Env fusion: 68*; FN deposit inh: -3; N-glyco inh: -4

How did CCN(CC)CCCN(C(=O)c1cccs1)c1nc(-c2ccc(OC)cc2)cs1 do in these assays?
N-glyco inh: -4

How did C[C@@H]1CN([C@H](C)CO)S(=O)(=O)c2ccc(C#Cc3ccc(F)cc3)cc2O[C@H]1CN(C)C(=O)NC1CCCCC1 do in these assays?
HIV Env fusion: 39[16.7 µM]; FN deposit inh: 13; AF4-AF9 inh: 0; EWS-Fli inh: 1; PAX8 inh HTS: 98*

Results for Cc1noc(C)c1S(=O)(=O)Nc1ccc2c(c1)C(=O)N([C@H](C)CO)C[C@@H](C)[C@@H](CN(C)S(=O)(=O)c1ccc(Cl)cc1)OCCCC[C@H](C)O2 ?
HIV Env fusion: -45[16.7 µM]; FN deposit inh: 2; AF4-AF9 inh: 1; EWS-Fli inh: -4; PAX8 inh HTS: 70*

What do the screens show for `Oc1ccc2c(c1)oc1cc(O)ccc12`?
HIV Env fusion: -114; FN deposit inh: 1; N-glyco inh: -1

What do the screens show for `CO[C@H]1CN(C)C(=O)c2ccc(NC(C)=O)cc2OC[C@H](C)N(S(=O)(=O)c2cn(C)cn2)C[C@H]1C`?
FN deposit inh: -17; AF4-AF9 inh: -1; EWS-Fli inh: -5; PAX8 inh HTS: -11

How did Cc1cc(OCCCn2cnc3ccccc3c2=O)ccc1[N+](=O)[O-] do in these assays?
FN deposit inh: -2; AF4-AF9 inh: -2; EWS-Fli inh: 3; PAX8 inh HTS: 88*; N-glyco inh: 1

How did CO[C@H]1CN(C)C(=O)c2ccc(NC(=O)c3ccc(F)cc3)cc2OC[C@@H](C)N(C)C[C@@H]1C do in these assays?
HIV Env fusion: -3[16.7 µM]; FN deposit inh: 0; AF4-AF9 inh: 0; EWS-Fli inh: -5; PAX8 inh HTS: -2

Results for CCOC(=O)C1CCN(c2c(NCCCN(CC)c3ccccc3)c(=O)c2=O)CC1 ?
HIV Env fusion: 11; FN deposit inh: 17; N-glyco inh: 0

What do the screens show for `CC1(C)Cc2cccc(Oc3cc(NN4CCCCC4)c([N+](=O)[O-])cc3[N+](=O)[O-])c2O1`?
HIV Env fusion: 72*; FN deposit inh: -3; AF4-AF9 inh: 2; EWS-Fli inh: 12; PAX8 inh HTS: 6; N-glyco inh: -10

Results for COc1ccc2c(c1)[C@@H]1[C@H](CO2)[C@H](c2ccccc2)[C@]2(C)C(=O)Nc3ccc(C)cc3C(=O)N12 ?
N-glyco inh: 34*

How did COc1ccc2cc3cc(C(=O)NCCc4ccc(OC)c(OC)c4)oc3nc2c1 do in these assays?
HIV Env fusion: 68*; FN deposit inh: -4; N-glyco inh: 0

Results for COc1cc(-c2nnc(SCC3(c4ccc(Br)cc4)OCCO3)o2)cc(OC)c1OC ?
N-glyco inh: 49*

Results for COc1ccc(NC(=O)Nc2ccc3c(c2)C(=O)N([C@@H](C)CO)C[C@H](C)[C@@H](CN(C)S(=O)(=O)c2cn(C)cn2)OCCCC[C@@H](C)O3)cc1 ?
HIV Env fusion: 9[16.7 µM]; EWS-Fli inh: -23; PAX8 inh HTS: -11

What do the screens show for `C[C@H](CO)N1C[C@H](C)[C@H](CN(C)C(=O)C2CCC2)Oc2cc(C#Cc3ccncc3)ccc2S1(=O)=O`?
HIV Env fusion: 13[16.7 µM]; FN deposit inh: -14; AF4-AF9 inh: 1; EWS-Fli inh: 4

What do the screens show for `O=C(C[C@@H]1CC[C@@H]2[C@H](COC[C@H](O)CN2Cc2ccc3c(c2)OCO3)O1)Nc1ccc(-c2ccccc2)cc1`?
HIV Env fusion: 25[16.7 µM]; FN deposit inh: 4; AF4-AF9 inh: 0; EWS-Fli inh: 16; PAX8 inh HTS: 80*

What do the screens show for `CCCN1C=CC(=C2C(=O)c3ccccc3C2=O)C=C1`?
HIV Env fusion: 107*; FN deposit inh: -11; N-glyco inh: -25

What do the screens show for `C[C@@H]1CCCCO[C@H](CN(C)C(=O)C2CCCCC2)[C@@H](C)CN([C@@H](C)CO)C(=O)c2cc(NC(=O)Nc3ccc(F)cc3)ccc2O1`?
HIV Env fusion: 57*[16.7 µM]; AF4-AF9 inh: 5; EWS-Fli inh: 14; PAX8 inh HTS: 104*

How did C[C@@H]1CN([C@@H](C)CO)C(=O)c2cc(N(C)C)ccc2O[C@H]1CN(C)Cc1ccc(Oc2ccccc2)cc1 do in these assays?
HIV Env fusion: -12[16.7 µM]; FN deposit inh: 9; AF4-AF9 inh: 45*; EWS-Fli inh: 8; PAX8 inh HTS: 11

Results for C[C@H](CO)N1C[C@H](C)[C@@H](CN(C)Cc2ccc(Cl)c(Cl)c2)Oc2c(NS(=O)(=O)c3cccs3)cccc2C1=O ?
HIV Env fusion: 62*!; FN deposit inh: 8; AF4-AF9 inh: 4; EWS-Fli inh: -1; PAX8 inh HTS: -1; N-glyco inh: -3

Results for CO[C@@H]1CN(C)C(=O)c2cc(NS(C)(=O)=O)ccc2OC[C@H](C)N(CC2CC2)C[C@@H]1C ?
FN deposit inh: 9; AF4-AF9 inh: 0; EWS-Fli inh: -4; PAX8 inh HTS: 1

How did CN1c2ccc(C#Cc3cccnc3)cc2[C@@H]2[C@@H](CCN2C(=O)Cc2cccnc2)[C@@H]1CO do in these assays?
FN deposit inh: -3; EWS-Fli inh: -12; PAX8 inh HTS: 88*

Results for Cc1cccc(C(=O)N[C@H](C(=O)Nc2nnc(C3CC3)s2)C(C)C)c1 ?
FN deposit inh: -5; PAX8 inh HTS: 16; N-glyco inh: 1
